Most compounds without a hit are left out; they make up all but 4.8% or so of the library.
NR3A LBD binder: NR3A (human) ligand-binding domain modulation. NR3A LBD differential scanning fluorimetry, Tm shift; 0% = protein alone, 100% = glycine-bound protein. Tm shift relative to glycine control, % at 25 µM. 340,000 compounds, 2.5% hits. AID 1259313;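 active = melting temperature shift of at least 10% of the positive control shift, at one fixed dose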
UCH37 inh: human UCH37 deubiquitinating enzyme inhibition. purified proteasome/UCH37, Ub-AMC cleavage fluorescence. inhibition, % (concentration not given with the values). Q9Y5K5. 330,000 compounds, 0.33% hits;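 active = mean inhibition over replicate wells above about 20%, limit read from the data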;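 note: 0% = compound-free wells with enzyme and 100% = wells lacking proteasome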
Target sequence (Q9Y5K5 whole entry, looked up): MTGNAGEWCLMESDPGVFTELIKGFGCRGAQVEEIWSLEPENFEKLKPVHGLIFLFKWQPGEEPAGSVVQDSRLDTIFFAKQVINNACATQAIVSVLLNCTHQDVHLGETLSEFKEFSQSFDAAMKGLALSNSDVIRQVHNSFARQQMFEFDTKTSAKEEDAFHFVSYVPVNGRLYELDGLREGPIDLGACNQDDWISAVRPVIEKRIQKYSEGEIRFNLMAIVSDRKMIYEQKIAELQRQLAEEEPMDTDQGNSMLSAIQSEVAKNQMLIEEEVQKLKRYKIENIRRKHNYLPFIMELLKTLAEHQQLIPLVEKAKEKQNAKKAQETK
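Material: human UCH37 enzyme supplied as purified proteasome complex. Measure: % inhibition of Ub-AMC cleavage fluorescence. Medium: pH 7.4 Tris-HCl (50 mM) with ovalbumin, ATP-MgCl2, DTT. Times: 30 min preincubation with enzyme, 25 min cleavage at room temperature. Detection: AMC fluorescence intensity at 355/460 nm.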
pPAFAH FP inh: pPAFAH (human) enzyme inhibition; inhibition, % at 3.39 µM; 330,000 compounds, 1.5% hits; Q13093; recombinant pPAFAH, FP-rhodamine probe fluorescence polarization;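 active = inhibition above the mean inhibition across the screen plus 3 SD, cut at about 25% in these data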;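 note: inhibitors block binding of the rhodamine activity-based probe so polarization drops; 0% = enzyme with DMSO and 100% = wells lacking pPAFAH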
PAFAH1B2 FP inh: inhibitors of human PAFAH1B2; P68402; inhibition, % at 3.39 µM; AID 492953; 340,000 compounds, 1.2% hits; recombinant PAFAH1B2, FP-rhodamine activity probe, fluorescence polarization;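 active = inhibition above the mean of all tested compounds plus 3 SD, cut at about 24% in these data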;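 note: 0% = enzyme with DMSO and 100% = wells lacking PAFAH1B2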
PAFAH2 FP inh: inhibitors of human PAFAH2; AID 492956; 340,000 compounds, 0.99% hits; inhibition, % at 3.39 µM; recombinant PAFAH2, FP-rhodamine activity probe, fluorescence polarization;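 active = inhibition above the mean over all tested compounds plus 3 SD, cut at about 30% in these data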;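 note: inhibitors block probe labeling of enzyme so polarization drops; 0% = enzyme with DMSO and 100% = wells lacking PAFAH2 protein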
PAFAH1B3 FP inh: inhibitors of human PAFAH1B3; Q15102; recombinant PAFAH1B3, FP-rhodamine probe, fluorescence polarization; inhibition, % at 3.39 µM; 340,000 compounds, 0.28% hits; AID 492972;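 active = inhibition above the screen-wide average of all tested compounds plus 3 SD, cut at about 25% in these data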;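 note: 0% = enzyme with DMSO only and 100% = wells lacking PAFAH1B3 protein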
Target sequence (Q15102 whole entry, looked up): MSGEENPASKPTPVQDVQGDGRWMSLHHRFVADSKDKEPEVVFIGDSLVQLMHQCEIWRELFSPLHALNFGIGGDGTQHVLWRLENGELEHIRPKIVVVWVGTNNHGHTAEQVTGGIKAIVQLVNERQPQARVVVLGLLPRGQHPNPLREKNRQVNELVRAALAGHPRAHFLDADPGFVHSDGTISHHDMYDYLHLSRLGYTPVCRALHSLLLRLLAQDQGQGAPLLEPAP
The depositor's hits bear a star; i = inactive; . = no result shown.

SMILES	NR3A LBD binder	UCH37 inh	pPAFAH FP inh	PAFAH1B2 FP inh	PAFAH2 FP inh	PAFAH1B3 FP inh
O=C(NN=Cc1ccccc1OC(F)F)C1=COCCO1	.	-0.3	.	.	.	.
Oc1ccc(O)c(/C(=N/Nc2ccccc2)c2ccccc2)c1	.	.	43.9*	.	.	.
COc1cccc2c1C(=O)c1c(O)c3c(c(O)c1C2=O)C[C@@](O)(C(C)=O)C[C@@H]3O[C@H]1C[C@H](N)[C@H](O)[C@H](C)O1	-4.4	3.9	.	51.0*	54.1*	37.2*
CCCCC(=O)NC(c1ccc(N(C)C)cc1)c1ccc2cccnc2c1O (stereo not given)	-1.2	.	25.9*	5.2	5.1	9.3
O=C(O/N=C/c1ccc(Cl)cc1)C1CCCCC1	-0.5	.	5.3	93.8*	76.6*	11.6
CC(C)c1c(C(=O)N/N=C/c2c[nH]c3ccccc23)nnn1-c1nonc1N	37.6*	.	0.5	0.0	-2.8	-0.5
CCCc1c(C(=O)N/N=C/c2cccc(OCc3ccc(F)cc3)c2)nnn1-c1nonc1N	35.0*	.	1.7	-1.2	-1.2	3.8
O=c1oc(C2(O)CCCCC2)cc2ccccc12	-0.5	0.2	0.1	1.5	1.2	15.1
Cc1nonc1CN(C)C(=O)c1cc(COc2ccc(F)cc2Cl)on1	0.7	2.4	26.1*	-5.8	-6.3	14.0
O=[N+]([O-])c1ccc(O)c(C=Nc2ccc3c(c2)OCCO3)c1	-6.6	7.3	-1.6	2.8	-5.7	-7.0
Cc1c(CC(=O)O)c(=O)oc2c(C)c3occ(-c4ccc(Br)cc4)c3cc12	-0.6	.	11.8	28.9*	11.9	0.5
O=C(OCCc1cc2ccccc2c(=O)o1)c1ccc2c(c1)OCO2	3.1	-0.4	5.2	0.5	8.4	-0.1
COc1ccc(NC(=O)COC(=O)Cc2c[nH]c3ccccc23)cc1Cl	19.8*	0.8	12.7	4.2	9.4	10.2
O=C(O)c1ccccc1N=NC(=NNc1cc(S(=O)(=O)O)ccc1O)c1ccccc1	.	20.0	.	.	.	.
O=C(NN=Cc1ccccc1)c1cccc2ccccc12	.	0.7	.	.	.	.
CCOc1cc(/C=N/O)cc(Br)c1OCc1ccc(Cl)cc1	12.8*	.	-7.1	-3.5	-5.9	-10.1
CC(C)(C)c1ccc(O)c(C=NO)c1	.	0.7	.	.	.	.
NC(=S)N=Nc1c(O)n(CCCl)c2ccc(Br)cc12	-6.7	3.8	1.6	31.9*	3.5	5.4
Cn1c(SCC(=O)NN=C/C=C/c2ccco2)nc2ccccc21	.	11.4	.	.	.	.
CN(CC(=O)Nc1c(Cl)cccc1Cl)C(=O)CNC(=O)c1sc2ccccc2c1Cl	18.8*	1.6	.	0.7	-5.9	-8.1
COc1ccc2ccccc2c1C=NNC(=O)c1cccc(C)c1	.	3.4	.	.	.	.
CN(C(=O)C1CCCO1)C1CCS(=O)(=O)C1 (stereo not given)	14.1*	3.9	10.1	-2.3	2.3	3.8
CC(=NNC(=O)c1ccoc1C)c1cccc(NC(=O)C2CC2)c1	.	2.2	.	.	.	.
Cc1ccc(-c2cc(O)cc3sc(=O)oc23)cc1C	10.4*	5.4	14.0	4.4	-1.1	5.4
CN(C)CCN(C(=O)c1ccc(C(=O)c2ccccc2)cc1)c1nc2cc3c(cc2s1)OCO3	11.1*	1.9	6.5	2.9	2.4	5.8
SMILES	NR3A LBD binder	UCH37 inh	pPAFAH FP inh	PAFAH1B2 FP inh	PAFAH2 FP inh	PAFAH1B3 FP inh
O=C(Nc1ccccc1)c1cccc(C(F)(F)F)c1	-5.5	6.5	0.1	5.1	0.4	10.5
COc1cc(NC(=O)c2ccc(C)c([N+](=O)[O-])c2)ccc1NC(=O)c1ccco1	.	2.7	2.4	.	.	.
O=C1c2cc(O)cc(O)c2C(=O)c2c1cc(O)c([C@@H](CO)CCO)c2O	0.8	9.8	31.4*	18.6	18.3	16.7
COc1cc(C=Nn2c(C3CCCCC3)n[nH]c2=S)ccc1O	.	2.5	.	.	.	.
O=c1c2ccccc2sc2ccccc12	1.1	-34.8	.	2.9	3.8	3.6
COc1ccc(-c2cn[nH]c2-c2ccc(OCc3ccc(F)cc3)cc2O)cc1OC	15.9*	7.7	15.0	9.1	-4.5	5.1
CN(CCc1ccccn1)C(=S)NC(=O)c1ccco1	-0.2	2.9	3.8	52.8*	1.0	4.9
CCCCC(=O)NC(c1ccc(Cl)cc1)c1ccc2cccnc2c1O (stereo not given)	0.3	.	11.3	3.1	2.5	6.0
Fc1ccccc1COc1cccc(C=Nn2cnnc2)c1	.	0.9	.	.	.	.
CCOC(=O)C(=NNc1ncnc2ccccc12)c1ccc(C)cc1	.	4.3	.	.	.	.
Cc1cc(C)nc(N=C(NC(=O)Nc2ccc(Cl)c(Cl)c2)Nc2ccccc2)n1	.	3.4	.	.	.	.
CC(C)(C)c1ccc(C(=O)N2CCNCC2)cc1	-1.7	0.2	27.5*	1.2	-2.7	5.7
Cn1cc(Cl)c(C(=O)NN=Cc2ccc3c4c(cccc24)CC3)n1	.	-19.8	.	.	.	.
N#Cc1c(-c2ccccc2)nc(SCC(=O)N2c3ccccc3Sc3ccccc32)[nH]c1=O	-8.0	13.4	3.1	24.5*	-12.6	-9.4
O=S(=O)(Nc1ccccc1)c1ccc(S(=O)(=O)N2CCCC2)cc1	-1.2	-0.9	26.8*	6.4	-0.8	1.1
COc1ccc(CN(C(=S)Nc2ccccc2)C2CC(=O)N(c3ccccc3)C2=O)cc1 (stereo not given)	37.4*	-0.5	-1.8	3.5	1.9	1.2
CCCCCC(=O)Nc1ccc(C(=O)NN=Cc2ccc([N+](=O)[O-])cc2)cc1	.	-19.5	.	.	.	.
CCOC(=O)c1c(-c2ccccc2)oc2ccc(OCC(=O)NNC(=O)CCC(=O)O)cc12	-1.2	-396.1	.	2.8	-3.0	3.8
CCCOc1ccc(N)cc1N	0.1	6.0	26.3*	7.7	8.3	15.3
O=C(Nc1ccc(OC(F)(F)F)cc1)Nc1cccnc1	10.9*	1.4	-10.7	6.7	0.4	8.1
CC(=O)Nc1ccc(NC2=CC(=NS(=O)(=O)c3cccs3)c3ccccc3C2=O)cc1	.	28.8*	.	.	.	.
Cc1ccsc1/C=N/Nc1cccc(C(=O)O)c1	20.5*	.	8.0	8.8	8.0	5.7
CC(=O)OC[C@H]1O[C@H](CC=NOC[C@@H](O)[C@H]2O[C@@H]3OC(C)(C)O[C@@H]3[C@H]2O)C=C[C@@H]1OC(C)=O	.	0.7	.	.	.	.
Cn1c(=O)c2[nH]c(N=NN3CCCCC3)nc2n(C)c1=O	5.5	22.4*	.	1.9	1.4	2.7
Cc1onc(-c2c(F)cccc2Cl)c1C(O)c1ccc(F)cc1 (stereo not given)	11.0*	6.6	-3.4	.	.	.
COc1ccc(N2C(=O)CC(N(CCc3ccc(S(N)(=O)=O)cc3)C(=S)Nc3ccccc3)C2=O)cc1 (stereo not given)	4.6	5.6	0.9	-5.9	-7.0	1.5

Assay outcomes: PubChem, several laboratories
